A selection: hits, their analogues and other compounds. The true share with any hit is near 4.6%.
TAAR1 ag – human TAAR1 agonism; activation, % at 3 µM; CHO RD-HGA16 TAAR1, Fluo-8 calcium fluorescence; vehicle wells 0%, saturating PEA agonist 100%; actives 0.99% (n = 360,000); Q96RJ0;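 active = activation above the mean activation of all test compounds in the run plus 3 SD, cut at about 38% in these data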
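System: CHO-derived RD-HGA16 cells with stable Gα16 and human TAAR1. Times: 17-24 h plating, Fluo-8 75 min 37 °C, 30 min RT. Measured by: calcium-sensitive Fluo-8 signal, excitation 470-495, emission 515-575 nm. Read-out basis: % activation relative to PEA EC100 response. Control set: DMSO and PEA EC100. Repeats: no replicates (n 1).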
CHO parental Ca – signal in parental CHO cells, OX1R antagonist counter-screen; actives 0.63% (n = 330,000); parental CHO-K1, ATP-induced calcium, Fluo-8 fluorescence; inhibition, % at 5.6 µM;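 active = inhibition above that plate's mean sample inhibition plus 3 SD, cut at about 26% in these data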;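 note: 0% = ATP-challenged DMSO wells and 100% = DMSO wells without ATP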
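material = parental CHO cells | also added = ATP as calcium-mobilizing challenge | dosing = single point at 5.6 µM | detection = intracellular calcium via Fluo-8 no-wash fluorescent dye | read-out = % inhibition | benchmarks = low control ATP plus DMSO, high control DMSO only | repeats = one well per compound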
GPR7 antagonist – antagonists of human GPR7 (neuropeptides B/W receptor 1). P48145. GPR7-expressing cells, fluorescence antagonist assay. inhibition, % at 4.4 µM. actives 1.1% (n = 290,000). AID 1861; in the data active = inhibition above about 16%, passing the limit was not always enough;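 note: cells stimulated with the agonist NPW; 0% = agonist with vehicle and 100% = vehicle without agonist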
TAAR1 antag – human TAAR1 antagonism; actives 1.5% (n = 360,000); Q96RJ0; inhibition, % at 3 µM; CHO RD-HGA16 TAAR1, Fluo-8 calcium fluorescence, antagonist;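 active = inhibition above a per-plate cutoff, the mean inhibition of test compounds on that plate plus 3 SD, cut at about 49% in these data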;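 note: 0% = DMSO plus EC80 beta-PEA response and 100% = DMSO alone without agonist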
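Test system: hTAAR1-expressing CHO RD-HGA16 cells, Gα16-coupled; Probe or stimulus: EC80 β-phenethylamine stimulus; Compound dosing: single nominal final test compound concentration of 3 µM; Timing: 140 s kinetic read after compound, 140 s after agonist; Signal: Fluo-8 calcium-sensitive fluorescence; Measure: % inhibition of agonist calcium response; Controls: DMSO and EC80 PEA controls.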
OX1R antag-1 – human HCRTR1 antagonism; O43613; inhibition, % at 5 µM; CHO/OX1R cells, Fluo-8 calcium fluorescence, orexin A; AID 434989; actives 0.43% (n = 330,000);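 active = inhibition above its plate's threshold, mean inhibition of all tested compounds on the plate plus 3 SD, cut at about 37% in these data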;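 note: 0% = orexin A challenge wells and 100% = SB-334867-A antagonist wells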
Target sequence (O43613 whole entry, looked up): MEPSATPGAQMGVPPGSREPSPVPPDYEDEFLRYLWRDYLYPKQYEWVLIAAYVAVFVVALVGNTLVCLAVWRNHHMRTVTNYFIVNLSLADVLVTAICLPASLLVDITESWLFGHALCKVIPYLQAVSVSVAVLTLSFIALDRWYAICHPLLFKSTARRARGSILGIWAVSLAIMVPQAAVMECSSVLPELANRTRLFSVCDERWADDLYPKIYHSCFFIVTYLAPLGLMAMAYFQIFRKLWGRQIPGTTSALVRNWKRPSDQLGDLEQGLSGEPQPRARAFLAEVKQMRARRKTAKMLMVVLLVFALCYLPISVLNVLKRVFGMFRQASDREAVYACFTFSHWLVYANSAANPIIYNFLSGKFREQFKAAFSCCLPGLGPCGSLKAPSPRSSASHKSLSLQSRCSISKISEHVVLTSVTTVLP
OX1R antag-2 – OX1R (human) antagonism. AID 485270. O43613. actives 1.8% (n = 330,000). inhibition, % at 6.6 µM. OX1R-expressing cells, FRET antagonist read-out; in the data active = inhibition mostly above about 38%, no sharp cut-off; inactive = mostly below about 40%;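 note: 0% = agonist challenge alone and 100% = reference antagonist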
Active calls of the source: *; . = no result given.

SMILES	TAAR1 ag	CHO parental Ca	GPR7 antagonist	TAAR1 antag	OX1R antag-1	OX1R antag-2
C[C@@H]1CN([C@H](C)CO)C(=O)CCCn2nncc2CO[C@H]1CN(C)Cc1ccc2c(c1)OCCO2	0	.	.	-14	.	.
CCCNC(=O)N[C@H]1CC[C@@H](CCn2cc(-c3cccc(F)c3)nn2)O[C@@H]1CO	0	.	.	-5	.	.
Cn1c2c(c(=O)n(C)c1=O)C(C(F)(F)F)(C(F)(F)F)N=C(c1ccc(Cl)cc1)N2	.	17	5	.	9	56*
Cc1ccc(C)c(-c2cc(C(=O)Nc3nccs3)c3ccccc3n2)c1	15	-21	-13	51*	-10	10
CC1CCC(C(C)C)C(OC(=O)Cn2c(-c3ccc(Cl)cc3)[n+](C)c3ccccc32)C1 (stereo unspecified)	2	25	60*	-5	4	9
CCOC(=O)c1cnc2ccc(OCC)cc2c1N1CCN(C)CC1	-1	-15	-6	11	-27	28
O=C(COc1cccc(F)c1)N[C@@H](Cc1ccccc1)c1nc2ccccc2[nH]1	5	-12	-2	-2	12	61*
N#CC(Cc1cccs1)c1nc2ccccc2[nH]1 (stereo unspecified)	1	.	.	-3	.	.
CCCOc1ccc(N2C(=O)CC(N3CCN(c4ccccc4F)CC3)C2=O)cc1 (stereo unspecified)	-5	-9	-7	-29	-29	7
N#Cc1c(-c2ccc(Cl)cc2)ccn2nc(CCC(=O)O)nc12	9	8	-20	0	-4	56*
CCOC(=O)Cc1csc(NC(=O)c2cc(OC)cc(OC)c2)n1	2	-7	-2	-2	-10	19
O=C(COc1ccccc1Cl)c1ccc2c(c1)CCCC2	1	28*	-5	20	-28	23
CC(C)c1ccc(/C=C/C(=O)NC(=S)Nc2ccc(CN3CCOCC3)cc2)cc1	7	-5	-9	67*	-3	24
CC1=CC(=O)C=C(C)C1=NOC(=O)/C=C\c1ccccc1	0	-2	5	0	-1	10
O=C(NCCc1cccs1)C12CN(Cc3ccccc3)CC1C(c1cccc([N+](=O)[O-])c1)=NO2 (stereo unspecified)	40*	-6	1	0	-10	13
CC(=O)c1cccc(NC(=O)Nc2ccccc2)c1	28	2	20	17	-25	4
CC(C)OC(=O)CSc1nnc(-c2ccc([N+](=O)[O-])cc2)o1	5	-9	-16	-2	-16	65*
O=C(NCC(=O)N(Cc1cccs1)C(C(=O)NC1CCCCC1)c1ccco1)c1ccco1 (stereo unspecified)	18	-22	-9	52*	-21	7
CCOc1ccccc1NC(=O)c1ccc2[nH]c(C)c(C)c2c1	-6	-22	-18	1	-16	73*
O=C(CCNS(=O)(=O)c1ccc(Cl)cc1)N1CCOCC1	-1	-2	-13	-27	-5	23
CCCCNC(=O)C1c2ccccc2OCC(=O)N1CCc1ccccc1 (stereo unspecified)	3	.	.	8	.	.
COc1ccc(OC)c(C(O)c2ncc(-c3ccc(C(F)(F)F)cc3)[nH]2)c1 (stereo unspecified)	3	.	.	-13	.	.
O=C(CCCCCNc1nc(=S)[nH]c2ccccc12)NCc1ccccc1Cl	7	-28	-4	-4	-37	20
CCOc1ccc([C@@H]2CC=C(C(=O)O)[C@H](c3ccc(F)cc3)N2S(=O)(=O)c2ccc(C)cc2)cc1	13	-9	.	15	2	22
Cn1c(Cn2c(=O)sc3ccccc32)nnc1SCc1ccccc1F	-1	43*	-9	9	-15	13
SMILES	TAAR1 ag	CHO parental Ca	GPR7 antagonist	TAAR1 antag	OX1R antag-1	OX1R antag-2
CC(=O)Nc1cccc(-c2ccnc3c2CC(C)(C(=O)Nc2cccc(NS(C)(=O)=O)c2)O3)c1 (stereo unspecified)	1	.	.	-21	.	.
CN(C)c1ccc2nsnc2c1[N+](=O)[O-]	3	-1	-5	-26	-2	39*
Cc1ccc(NC(=O)CSC2=NN3CCCC(=O)N=C3S2)cc1Cl	42*	7	-2	29	-4	28
COc1ccc(CC(=O)Nc2ccc(-c3nnc(-c4ccccc4)o3)cc2)cc1OC	.	-11	-1	.	-7	10
CN(C)c1ccc(/C=C(\NC(=O)c2ccccc2)C(=O)NCCCn2ccnc2)cc1	-1	-5	-11	19	-1	40*
COc1ccc(C(=Cc2cc(OC)c(OC)cc2[N+](=O)[O-])C(=O)O)cc1	2	.	.	-4	.	.
CN(Cc1c(F)cccc1Cl)C(=O)c1ccc(NS(=O)(=O)c2ccc3[nH]c(=O)[nH]c3c2)cc1	1	-6	.	-9	-20	15
COc1ccc(C(=O)N2CCc3ccccc32)cc1	2	-4	17*	-38	-27	17
Cc1cc(O)ccc1-c1ccc2nncn2c1	2	.	.	-24	.	.
Cc1ccc2cccc(NC(=S)NC(=O)c3ccnn3C)c2n1	1	-45	-3	-1	22	48*
O=C(NCc1cccs1)c1cccc2c(-c3cccnc3)coc12	6	.	.	12	.	.
COc1ccc(/C=N/Nc2cc(C)nc3ccccc23)cc1	15	-4	7	-25	-17	11
Cn1nc(C(C)(C)C)cc1C(=O)NCc1cc(F)cc2c1OCOC2	9	23	1	50*	29	14
COc1ccc(CNC(=O)CN(c2ccc(C)cc2)S(=O)(=O)c2c(C)noc2C)cc1	0	-20	4	-12	-5	44*
CC(SCc1ccccc1)C(=O)N/N=C/c1ccc(OCC(=O)NCc2ccco2)cc1 (stereo unspecified)	6	-2	-4	12	24	56*
CCCN(CC(=O)Nc1ccc(Cl)cc1Cl)C(=O)/C=C/c1cc(OC)ccc1OC	0	-27	-4	23	-24	18
O=C(COc1cccc(NC(=O)c2cccc([N+](=O)[O-])c2)c1)c1ccc(Br)cc1	19	9	-2	83*	21	54
COc1ccc(C(=O)NNC(=O)CSc2nnc(COc3ccccc3)n2C)cc1	14	-5	-13	-13	-2	3
Cc1ccc2nc3n(c(=O)c2c1)-c1ncccc1C(=O)NC3Cc1ccccc1 (stereo unspecified)	3	.	.	-20	.	.
CCc1ccccc1NC(=O)CSc1nc2n[nH]c(C)c2c(=N)n1-c1cccc(OC)c1	5	-26	-9	21	16	46*
CCCCNC(=O)C1(C)CCCCN1Cc1ccc(-c2ccccc2)cc1 (stereo unspecified)	9	.	.	-4	.	.
COC(=O)CC1(C(=O)OC)Oc2ccc(Br)cc2C(=O)N1c1ccc(Br)cc1Cl (stereo unspecified)	5	-10	0	17	-16	20

Screening data (PubChem BioAssay)
